# Screening data: PubChem, The Scripps Research Institute Molecular Screening Center
# GPR7 antagonist: GPR7 receptor antagonists, primary screen, cell-based, fluorescence, single concentration | hit rate 1.1% among 290,000 | AID 1861, 2009 | inhibition, % at 4.4 µM | GPR7-expressing cells, fluorescence antagonist assay | Neuropeptides B/W receptor type 1 (Homo sapiens), P48145; in the data active = inhibition above about 16%, passing the limit was not always enough;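 also: cells stimulated with the agonist NPW; 0% = agonist with vehicle and 100% = vehicle without agonist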
# CHO parental Ca: ATP-evoked calcium signal inhibitors, parental CHO, primary screen, counter-screen for OX1R antagonist project, cell-based, fluorescence, Fluo-8 calcium dye; parental CHO-K1, ATP-induced calcium, Fluo-8 fluorescence; inhibition, % at 5.6 µM; hit rate 0.63% among 330,000;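 active = inhibition above that plate's mean sample inhibition plus 3 SD, cut at about 26% in these data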;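 also: 0% = ATP-challenged DMSO wells and 100% = DMSO wells without ATP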
#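 Test system: parental CHO cells; detection: calcium-sensitive Fluo-8 fluorescence; evaluation: percent inhibition of calcium signal; also added: ATP as calcium-mobilizing challenge; repeats: one well per compound; control set: ATP-challenged DMSO wells low, unchallenged DMSO wells high; compound: single nominal dose of 5.6 µM per compound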
# OX1R antag-1: OX1R (HCRTR1) antagonists, primary screen, fluorescence, CHO/OX1R cells, Fluo-8 calcium, orexin A; AID 434989, 2010; inhibition, % at 5 µM; hit rate 0.43% among 330,000; Fluo-8 calcium fluorescence;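 active = inhibition above its plate's threshold, mean inhibition of all tested compounds on the plate plus 3 SD, cut at about 37% in these data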;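 also: 0% = orexin A challenge wells and 100% = SB-334867-A antagonist wells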
# Target sequence (O43613 whole entry, looked up): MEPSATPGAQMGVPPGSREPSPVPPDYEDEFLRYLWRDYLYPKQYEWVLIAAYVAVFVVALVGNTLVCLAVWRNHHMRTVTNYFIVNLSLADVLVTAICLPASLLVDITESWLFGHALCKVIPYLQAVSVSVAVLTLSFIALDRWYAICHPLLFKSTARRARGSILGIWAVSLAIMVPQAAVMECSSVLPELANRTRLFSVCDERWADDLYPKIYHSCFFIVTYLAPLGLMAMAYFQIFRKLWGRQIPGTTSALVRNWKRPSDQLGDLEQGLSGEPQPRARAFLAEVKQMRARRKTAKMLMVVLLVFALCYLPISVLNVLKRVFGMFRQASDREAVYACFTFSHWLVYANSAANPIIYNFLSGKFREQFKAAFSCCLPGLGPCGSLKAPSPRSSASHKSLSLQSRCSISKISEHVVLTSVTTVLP
# OX1R antag-2: antagonists of human orexin 1 receptor (OX1R); OX1R-expressing cells, FRET antagonist read-out; inhibition, % at 6.6 µM; hit rate 1.8% among 330,000; AID 485270, 2010; in the data active = inhibition mostly above about 38%, no sharp cut-off; inactive = mostly below about 40%;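 also: 0% = agonist challenge alone and 100% = reference antagonist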
# TAAR1 agonist: human TAAR1 agonists, primary screen, Fluo-8 calcium fluorescence, CHO RD-HGA16 cells. Trace amine-associated receptor 1 (Homo sapiens), Q96RJ0. vehicle wells 0%, saturating PEA agonist 100%. activation, % at 3 µM. hit rate 0.99% among 360,000. AID 624467, 2012;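 active = activation above the mean activation of all test compounds in the run plus 3 SD, cut at about 38% in these data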
#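 System: CHO-derived RD-HGA16 cells with stable Gα16 and human TAAR1 / Times: 17-24 h plating, Fluo-8 75 min 37 °C, 30 min RT / Technique: calcium-sensitive Fluo-8 signal, excitation 470-495, emission 515-575 nm / Measure: % activation relative to PEA EC100 response / Benchmarks: DMSO and PEA EC100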
# TAAR1 antagonist: human TAAR1 antagonists, primary screen, Fluo-8 calcium fluorescence, CHO RD-HGA16 cells; Trace amine-associated receptor 1 (Homo sapiens), Q96RJ0; antagonist; inhibition, % at 3 µM; hit rate 1.5% among 360,000; AID 624466, 2012;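 active = inhibition above a per-plate cutoff, the mean inhibition of test compounds on that plate plus 3 SD, cut at about 49% in these data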;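 also: 0% = DMSO plus EC80 beta-PEA response and 100% = DMSO alone without agonist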
#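 Test system – hTAAR1-expressing CHO RD-HGA16 cells, Gα16-coupled · Also added – β-PEA at EC80 concentration, post-compound challenge · Compound – 3 µM, single point · Incubation – dye loading 75 min at 37 °C, then 30 min room temperature · Measured by – Fluo-8 intracellular calcium dye fluorescence, real-time kinetic reads · Benchmarks – vehicle and agonist controls · Replicates – singlicate, one well per test compound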
# TAAR1 ag conf: human TAAR1 agonists, retest of hits, confirmation, Fluo-8 calcium fluorescence, CHO RD-HGA16 cells | activation, % at 3 µM | shares compounds with TAAR1 agonist | hit rate 82% among 2,400 | scaled: DMSO 0%, maximal phenethylamine 100%;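 active = activation above a cutoff set at the run's mean compound activation plus 3 SD, cut at about 39% in these data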
# Ga16 ag counter: nonselective calcium mobilization agonists, CHO-Ga16 cells, counter-screen for hTAAR1 agonist project, cell-based, fluorescence, CHO-Ga16 parental line | shares compounds with TAAR1 agonist | Fluo-8 calcium fluorescence; normalized to maximal ATP response, DMSO zero | activation, % at 3 µM | hit rate 50% among 2,400;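 active = activation above the run cutoff, the mean activation over all tested wells plus 3 SD, cut at about 12% in these data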;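 also: 0% = DMSO wells and 100% = maximal ATP response on the peak over basal ratio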
# TAAR1 desens: TAAR1 desensitization by agonist hits, confirmation, counter-screen for TAAR1 agonist project, cell-based, fluorescence, tachyphylaxis; shares compounds with TAAR1 agonist; CHO RD-HGA16 hTAAR1, Fluo-8 calcium, beta-PEA response inhibition; inhibition, % at 3 µM; hit rate 46% among 2,400; AID 651951, 2012;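 active = inhibition above the run cutoff, the mean inhibition of all test compounds plus 3 SD, cut at about 49% in these data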;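 also: beta-PEA stimulus applied at its EC80; loss of beta-PEA calcium signal after compound pretreatment read as receptor desensitization; 0% = DMSO with beta-PEA at EC80 and 100% = DMSO alone without agonist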
# Ga16 antag count: inhibition of ATP-evoked calcium response in CHO-Ga16 cells, counter-screen for TAAR1 agonist project, cell-based, fluorescence; shares compounds with TAAR1 agonist; hit rate 39% among 2,400; CHO-Ga16 ATP-induced calcium, Fluo-8 fluorescence; AID 651952, 2012; inhibition, % at 3 µM;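 active = inhibition above the plate's mean compound inhibition plus 3 SD, computed per plate, cut at about 22% in these data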;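 also: 0% = EC80 ATP with DMSO and 100% = DMSO wells without ATP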
# * = called active by the depositor; · = no result given. This is a sample that favours compounds with a hit; in the whole collection about 4.6% have one here.
SMILES,GPR7 antagonist,CHO parental Ca,OX1R antag-1,OX1R antag-2,TAAR1 agonist,TAAR1 antagonist,TAAR1 ag conf,Ga16 ag counter,TAAR1 desens,Ga16 antag count
COC(=O)C1=C(C)N(Cc2cccc(C(F)(F)F)c2)C(=NCc2ccc3c(c2)OCO3)NC1c1ccc(F)cc1 (centres undefined),·,·,·,·,48*,50*,35,15*,44,36*
CCOc1ccc(S(=O)(=O)Nc2ccc(C(=O)NCC3CCCO3)cc2)cc1 (centres undefined),-14,5,11,7,6,0,·,·,·,·
CC(C)(C)c1ccc(NC(=O)COC(=O)c2ccc3ncsc3c2)cc1,·,-11,-4,4,6,-2,·,·,·,·
O=C(O)/C=C/C(=O)NCCc1ccc(Cl)cc1,-11,-9,-4,5,76*,44,97*,7,67*,-4
O=c1c2ccccc2nc2n1CCCN2,-9,15,-13,5,7,-17,·,·,·,·
Clc1ccc(CSc2ncnc3c2ncn3C2CCCCO2)cc1 (centres undefined),·,·,·,·,64*,37,15,11,10,14
O=C(NCc1cccnc1)c1ccc(-c2cc3ccccc3oc2=O)cc1,0,1,-19,43,6,6,·,·,·,·
COc1ccc2c(c1)C(SCC(=O)NCCc1ccccc1)CC(C)(C)O2 (centres undefined),4,-14,-32,16,68*,61*,73*,1,76*,16
Cc1ccc(C)c(C(C)NC(=O)c2ccncc2)c1 (centres undefined),-20,-3,-20,-3,3,-19,·,·,·,·
O=C1NCCN(Cc2ccc(Cl)c(F)c2)C1CC(=O)N1CCc2ccccc2C1 (centres undefined),-5,-14,-16,0,60*,11,92*,1,46,5
Cc1c(Cl)ccc(S(=O)(=O)Nc2cccnc2)c1Cl,-9,-14,-16,20,2,7,·,·,·,·
CC(C)c1ccc(/C=C/C(=O)Nc2nc3ccc([N+](=O)[O-])cc3s2)cc1,-12,0,-11,18,12,-14,·,·,·,·
CNc1oc(-c2ccc(Cl)cc2)nc1P(=O)(c1ccccc1)c1ccccc1,-8,-36,-66,2,15,-14,·,·,·,·
CCN1CCN(CCOc2ccc(Cl)cc2)CC1,-5,-2,-16,0,12,-5,·,·,·,·
O=C(O)c1ccc(-c2nc(-c3ccccc3Cl)cs2)cc1,-5,4,2,-3,49*,11,18,19*,21,14
CC(CCC(=O)NN)C1CCC2C3CCC4CC(O)CCC4(C)C3CCC12C (centres undefined),·,·,·,·,5,-19,·,·,·,·
O=C(Cc1c(F)c(F)c(F)c(F)c1F)Nc1nc(-c2ccccc2)cs1,5,48*,27,48*,54*,47,83*,33*,69*,30*
